For 2 molecules, IC50 and MIC results are on record in publication PMC3743164 (Chemmedchem, 2013).

≈ marks a conversion by molar mass, not a printed value.

The IC50 is the concentration at which inhibition is half-maximal. Broadly, the MIC is the least concentration at which growth counts as inhibited.

Assay [1] has as its system HepG2 cells. Kind of assay: HepG2 cytotoxicity assay. The class given is cell-based. To be noted: Homo sapiens, HepG2, 48 h, read-out: Ctox.: IC50 HepG2. The method, boiled down:
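HepG2 cells were harvested while actively growing, with monolayers kept ≤50 % confluent, in Eagle's MEM with 10 % FBS, 1 % NEAA and 1 % penicillin/streptomycin. They were seeded at about 3000 cells per well (1.2×10^5 cells mL−1) onto predispensed test compound. Plates were incubated 48 h at 37 °C, 80 % humidity and 5 % CO2, equilibrated 30 min at room temperature, then developed with CellTiter-Glo for 10 min before luminescence reading.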

The subject of assay [2] is M. tuberculosis H37Rv. Kind of assay: M. tuberculosis H37Rv inhibition assay. The class given is cell-based. To be noted: Mycobacterium tuberculosis, read-out: MIC H37Rv.

For `NNC(=O)c1ccncc1` [Isoniazid], the IC50 in assay [1] stood at 207 µM. The MIC in assay [2] came out at 1.8 µM (≈ 0.247 µg/mL).

`CO[C@H]1/C=C/O[C@@]2(C)Oc3c(C)c(O)c4c(O)c(c(/C=N/N5CCN(C)CC5)c(O)c4c3C2=O)NC(=O)/C(C)=C\C=C\[C@H](C)[C@H](O)[C@@H](C)[C@@H](O)[C@@H](C)[C@H](OC(C)=O)[C@@H]1C` [Rifampicin]: the IC50 in assay [1] is over 256 µM. For the same molecule, in assay [2], the MIC came out at 0.02 µM (≈ 0.0165 µg/mL).
